# Source: PubChem BioAssay
# An excerpt weighted towards active compounds, which were near 1.5% of everything screened.
# FLuc act counter: affects firefly luciferase, flagging false hits in luciferase stimulation screens. ATPlite luciferase biochemical, luminescence, 10 min; 0 = ATP-free wells, 1 = DMSO control. activation factor at 10 µM. 200,000 tested, under 10 active. AID 1027;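 active = luciferase activation factor, scaled between plate controls, of at least 2 with compound at 10 µM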
# Target sequence (P08659 whole entry, looked up): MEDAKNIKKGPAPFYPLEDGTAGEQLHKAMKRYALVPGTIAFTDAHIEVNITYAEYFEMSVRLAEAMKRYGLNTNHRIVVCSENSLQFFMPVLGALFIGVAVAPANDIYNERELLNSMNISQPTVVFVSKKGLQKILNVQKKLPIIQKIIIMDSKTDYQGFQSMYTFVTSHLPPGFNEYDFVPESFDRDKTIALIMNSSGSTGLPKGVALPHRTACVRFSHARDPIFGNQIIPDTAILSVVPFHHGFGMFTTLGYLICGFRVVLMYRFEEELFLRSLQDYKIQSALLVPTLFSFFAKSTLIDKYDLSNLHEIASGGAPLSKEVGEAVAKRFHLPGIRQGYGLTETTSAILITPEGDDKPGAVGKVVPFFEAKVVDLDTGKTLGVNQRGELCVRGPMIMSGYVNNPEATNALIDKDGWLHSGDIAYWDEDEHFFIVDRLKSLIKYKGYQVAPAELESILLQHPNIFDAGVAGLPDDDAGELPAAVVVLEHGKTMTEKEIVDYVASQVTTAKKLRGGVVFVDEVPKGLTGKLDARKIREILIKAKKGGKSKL
#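 Assay system: Luciferase/luciferin reagent mix; Medium: PBS as buffer for the ATP substrate; Dosing: test compounds dosed from 2 mM stocks in 100% DMSO; Times: 10 min, room temperature; Signal: luminescence from luciferase reaction; Read-out: luciferase activation; Controls: No-ATP low control, compound-free enzyme-plus-ATP high control.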
# PPC-1+TRAIL kill: compounds killing PPC-1 cancer cells with TRAIL present (potentiator screen, no TRAIL-free arm); PPC-1 cells + TRAIL, ATPLite viability luminescence; cell killing (% activity), % at 4 µM or 5 µM; actives 0.41% (n = 220,000); AID 1443;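 active = cell killing above 50% in the first pass at 4 µM, then a duplicate retest at 5 µM averaging 50% or more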;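 note: plate controls were cells with TRAIL plus DMSO for no effect and medium-only wells lacking cells for full effect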
# C8 TRAIL sens: sensitizes caspase-8 expressing cells to TRAIL; NB7+C8 cells + TRAIL, ATPlite viability luminescence; inhibition (viability loss, TRAIL sensitization), % at 10 µM; AID 624354; actives 1% (n = 360,000);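 active = compounds causing at least 50% loss of cell viability in the single-dose screen, relative to plate controls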
# FLuc inhib CS: inhibits firefly luciferase, flagging false hits in luciferase inhibition screens. P08659. ATPLite firefly luciferase biochemical luminescence, 10 min. inhibition, % at 10 µM. actives 1.5% (n = 200,000). AID 1006;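 active = inhibition above about 50% when tested at 10 µM, limit read from the data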
# * marks the source's active call; other numbers are inactive results; nt = no result given.
SMILES,FLuc act counter,PPC-1+TRAIL kill,C8 TRAIL sens,FLuc inhib CS
Fc1ccc2nc(Nc3nc4cc5c(cc4s3)OCO5)sc2c1,1,11,15,5
Fc1cccc(/C=N/Nc2ccc3ccccc3n2)c1,0.3,-3,38,71*
Cc1ccc(OCCn2c(NC(=O)c3ccco3)nc3ccccc32)cc1,1,2,25,4
O=[N+]([O-])c1c(Nc2cccc(O)c2)cc(Cl)c2nonc12,nt,nt,59*,nt
COc1ccc(CN2CCN(c3ccc(F)cc3)CC2)c(OC)c1OC,1,2,11,-1
COc1ccc(-c2c(C)sc(NC(=O)c3ccnn3C)c2C#N)cc1,1,11,15,-1
O=C1c2ccccc2C(O)N1c1ccc(Cl)cc1 (centres undefined),1,26,-6,2
CC(C)c1ccc(-n2cnn(-c3ncccc3[N+](=O)[O-])c2=O)cc1,0.5,26,23,54*
CCCCc1cc(=O)oc2c(CN(C)C)c(O)ccc12,1.1,20,1,-6
Cc1ccc(C(=O)O/N=C(\N)c2ccccn2)cc1,nt,nt,95*,nt
CC(C)(C)OC(=O)Nc1ccc([C@H](NC(=O)OC(C)(C)C)C(=O)OC(C)(C)C)cc1,nt,nt,0,nt
Cc1ccc(/C(N)=N/OC(=O)CSc2ccccc2)cc1,0.9,15,-1,11
COc1cccc2cc(-c3nc(-c4cccs4)cs3)c(=O)oc12,1,0,22,-1
O=C1CC(c2nc3ccccc3[nH]2)CN1c1ccccc1F (centres undefined),1,9,-5,-3
O=C(OCc1nnc(-c2ccccc2)o1)C1CC(=O)N(Cc2ccco2)C1 (centres undefined),1.1,6,-2,-7
CC(=O)Nc1cccc(/C(C)=N/NC(=O)c2ccc3c(c2)OCO3)c1,0.2,37,49,75*
C#Cc1ccc([C@H]2C=C(C(=O)N3CCN(Cc4ccccc4)CC3)O[C@@H](OCC)[C@@H]2CCCO)cc1,1.1,4,-4,-7
CN(C)/C=C/C(=O)c1ccc(-n2cccc2)cc1,0.2,27,32,85*
FC(F)(F)C1=Nc2cccc3cccc(c23)N1,nt,nt,51*,nt
COCCCn1c(C(=O)Nc2ccc3c(c2)OCO3)cc2c(=O)n3cccc(C)c3nc21,nt,nt,54*,nt
COc1ccc(Nc2nc3ccccc3n2C)cc1,nt,nt,-3,nt
Cc1cccc(/C(N)=N/OC(=O)c2ccco2)c1,0.4,16,22,56*
C(C#CCCCCCCCCC[n+]1ccccc1)#CCCCCCCCCC[n+]1ccccc1,nt,nt,91*,nt
O=c1cc(-c2ccccc2)oc2ccc(Br)cc12,nt,nt,37,nt
COc1cccc(Nc2nc(N)nc(CCl)n2)c1,nt,16,89*,nt
SMILES,FLuc act counter,PPC-1+TRAIL kill,C8 TRAIL sens,FLuc inhib CS
CCCCCCc1cc2cc(C(=O)Nc3ccccc3)c(=O)oc2cc1O,1,9,60*,0
CCOc1ccc(/C=C\C(C)=N\O)cc1,0.3,34,34,69*
Cc1cccc(C2c3[nH]c4ccccc4c3CCN2Cc2cnn(-c3ccc(F)cc3)c2)n1 (centres undefined),1,9,17,0
CCc1ccc(-c2cc3c(=O)n(CC(=O)NCCCN4CCC(Cc5ccccc5)CC4)nc(C)n3n2)cc1,nt,nt,91*,nt
c1ccc(-c2noc(-c3ccno3)n2)nc1,nt,15,5,nt
CCOC(=O)N1CCN(c2nc3c(C)cccn3c(=O)c2C=O)CC1,nt,nt,-12,nt
O=C(NC(Cc1c[nH]c2ccccc12)C(=O)O)/C(=C\c1ccccc1)NC(=O)c1ccccc1 (centres undefined),nt,nt,-16,nt
Cc1cccnc1Nc1nc(-c2ccccn2)cs1,0.6,0,49*,44
COc1cccc(C(=O)NC2=NCCS2)c1,0.5,22,24,52*
COc1cccc(/C=N/NC(=O)N/N=C/c2cccc(OC)c2O)c1O,nt,nt,18,nt
S=c1[nH]nc(-c2ccc3ccccc3n2)n1-c1cc(Cl)cc(Cl)c1,0.3,17,-12,70*
CN1CCN(c2ccc(-c3cccc(NC(=O)COc4ccc(Cl)cc4Cl)c3)nn2)CC1,nt,nt,67*,nt
COC(=O)/C=C1\NCCSC1=O,1.1,11,-5,-7
CCCCOCCCNCc1cccn1CCN1CCOCC1,nt,nt,1,nt
CCN(CC)S(=O)(=O)c1cc(C(=O)O)ccc1Cl,1,32,5,-2
CSc1ccccc1NC(=O)Nc1ccccc1,0.9,2,7,7
COc1ccc(OCc2cc(C(=O)N3C[C@H]4CC[C@H]3C4)no2)c(Cl)c1,nt,nt,-44,nt
Cc1cccc(-c2cc3c(N=O)c4ccccc4c-3n[nH]2)c1,0.4,41,49,63*
O=C(Nc1ccccc1C(=O)O)c1ccc2ccccc2n1,0.4,22,36,56*
CC(C)(C)OC(=O)NCCCCCc1cn([C@@H](CO)C(=O)NCCCCCCCCCCC(=O)N2CCN(C(=O)OC(C)(C)C)CC2)nn1,nt,nt,60*,nt
CCOC(=O)/C=c1\sc2n(c1=O)CCN=2,1,14,-1,-3
NC(=O)c1c(NC(=O)c2ccc(F)cc2)sc2c1CCC2,nt,nt,35,nt
CC(=O)c1cc2c(cc1NC(=O)CSc1ccc(S(=O)(=O)N(C)C)cn1)OCO2,nt,nt,-12,nt
c1ccc(CNc2nc(NCc3ccccc3)c3ccccc3n2)cc1,nt,20,53*,nt
CCOc1ccc(/C=N/NC(=O)c2ccccc2NC(=O)c2ccc(OC)cc2)cc1,0.1,36,76*,94*
SMILES,FLuc act counter,PPC-1+TRAIL kill,C8 TRAIL sens,FLuc inhib CS
CCn1c(C)cc(/C=C2/SC(=S)NC2=O)c1C,0.5,-7,-8,52*
CC1CCN(c2ccc(-c3cccs3)nn2)CC1,nt,nt,97*,nt
COc1ccc(CNC(=O)c2nc(S(=O)(=O)Cc3ccccc3)ncc2Cl)cc1,nt,nt,31,nt
COC(=O)C1=C(C)N(Cc2ccccc2)C(=NCc2cccc(C(F)(F)F)c2)N[C@H]1c1cccc(C(F)(F)F)c1,nt,nt,94*,nt
O=C(/C=C\Nc1ccc(Br)cc1)c1cccnc1,0.2,47,66*,84*
CN(C)C=C1C(=O)c2ccccc2C1=O,1,9,3,-1
O=C(COc1coc(CN2CCN(c3ccccc3)CC2)cc1=O)NCC1CCCO1 (centres undefined),nt,nt,-19,nt
O=C(Nc1ccc2c(c1)OCCO2)c1ccc(Br)s1,0.1,60*,74*,86*
COc1ccc(OCc2cccc(C(=O)Nn3cc([N+](=O)[O-])cn3)c2)cc1,0.3,37,28,70*
O=C(Nc1ccc(NC(=O)c2ccccn2)cc1)C(=O)Nc1ccc2c(c1)OCCO2,1,-7,-3,2
CC(=O)Nc1cc(C(=O)OCC(=O)c2ccc(Cl)cc2Cl)ccc1C,0.7,40,-6,32
C=C(C)CSc1nnc2n(Cc3ccccc3)c(=O)c3c4c(sc3n12)CCC4,1,9,85*,-3
O=C(NC(=O)c1ccccc1F)Nc1nc(-c2cccs2)cc(C(F)(F)F)n1,1,-3,-3,-2
